# Results reported in ChEMBL document CHEMBL3259775, “Towards the development of 5-HT₇ ligands combining serotonin-like and arylpiperazine moieties” (Eur J Med Chem, 2014).
# Target: T1, 5-hydroxytryptamine receptor 7 (Homo sapiens, UniProt P34969)
# Assay: Displacement of [3H]5-HT from human 5-HT7 receptor expressed in HEK293 cells after 30 mins by microbeta counting analysis
# Assay type: cell-based
# T1 sequence (P34969 whole entry): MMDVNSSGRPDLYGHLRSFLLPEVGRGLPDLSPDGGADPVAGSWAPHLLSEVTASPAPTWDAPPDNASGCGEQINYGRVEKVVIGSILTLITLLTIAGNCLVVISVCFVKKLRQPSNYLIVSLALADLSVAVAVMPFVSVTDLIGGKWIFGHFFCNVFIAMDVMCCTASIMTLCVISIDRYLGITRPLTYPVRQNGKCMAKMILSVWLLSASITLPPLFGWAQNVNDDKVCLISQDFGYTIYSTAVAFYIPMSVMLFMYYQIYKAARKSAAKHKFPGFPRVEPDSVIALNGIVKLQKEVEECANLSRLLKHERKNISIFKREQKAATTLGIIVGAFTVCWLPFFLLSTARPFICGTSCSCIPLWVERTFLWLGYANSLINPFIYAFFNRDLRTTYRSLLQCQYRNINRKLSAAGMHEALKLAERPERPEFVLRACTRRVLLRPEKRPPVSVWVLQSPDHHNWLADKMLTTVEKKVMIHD
row,Structure (SMILES),Ki [nM]
1,CN(CCCCCCN1CCN(c2cccc(C(F)(F)F)c2)CC1)c1cccc(O)c1,95.6
2,CN(CCCCCCN1CCC(c2ccccc2)CC1)c1cccc(O)c1,226
3,CN(CCN1CCN(c2ccccc2)CC1)c1cccc(O)c1,161
4,Oc1cccc(N(CCCN2CCN(c3ccccc3)CC2)c2ccccc2)c1,90.1
5,CN(CCCN1CCN(c2cccc3ccccc23)CC1)c1cccc(O)c1,2.9
6,CCCN(CCCN1CCN(c2ccccc2)CC1)c1cccc(O)c1,20.8
7,CN(CCCN1CCN(c2ccccc2)CC1)c1cccc(Cl)c1,179
8,CN(CCCN1CCC(c2ccccc2)(c2ccccc2)CC1)c1cccc(O)c1,242
9,CN(CCCN1CCN(c2ccc3ccccc3c2)CC1)c1cccc(O)c1,434
10,Oc1cccc(N(CCCCCCN2CCN(c3ccccc3)CC2)Cc2ccccc2)c1,138
11,CN(CCCCCCN1CCN(c2cccc3ccccc23)CC1)c1cccc(O)c1,39.4
12,O=S(=O)(c1ccccc1)N(CCCN1CCN(c2ccccc2)CC1)c1cccc(O)c1,12.1
13,CN(CCN1CCN(c2ccccc2)CC1)c1cccc([N+](=O)[O-])c1,332
14,CN(CCN1CCN(c2ccccc2)CC1)c1cccc(NS(C)(=O)=O)c1,57
15,CCc1[nH]c2ccc(O)cc2c1CCN1CCN(c2cccc3ccccc23)CC1,6.6
16,Oc1cccc(N(CCCN2CCN(c3ccccc3)CC2)Cc2ccccc2)c1,92.5
17,Cc1[nH]c2ccc(O)cc2c1CCN1CCN(c2cccc3ccccc23)CC1,12.8
18,CCN(CCCCCCN1CCN(c2ccccc2)CC1)c1cccc(O)c1,191
19,Oc1cccc2c1CC(N1CCN(c3ccccc3)CC1)CC2 (racemic),81.4
20,CN(CCCN1CCC(N(c2ccccc2)c2ccccc2)CC1)c1cccc(O)c1,310
21,CN(CCCCCCN1CCN(c2ccccc2)CC1)c1cccc(O)c1,12
22,CN(CCCCCN1CCN(c2ccccc2)CC1)c1cccc(O)c1,16.7

# Other lines, results leading:
row,Ki [nM],Structure (SMILES)
1,112,CN(CCCN1CCN(c2ccccc2)CC1)c1cccc(F)c1
2,40,Oc1cccc(CCCN2CCN(c3ccccc3)CC2)c1
3,3.1,Oc1cccc(CCCCN2CCN(c3ccccc3)CC2)c1
4,39.6,CN(CCCN1CCN(c2ccccc2)CC1)c1cccc(NS(C)(=O)=O)c1
5,109,OCc1cccc(NCCCN2CCN(c3ccccc3)CC2)c1
6,161,CN(CCCN1CCN(c2ccccc2)CC1)c1cccc(Br)c1
7,77.9,COC(=O)c1cccc(NCCCN2CCN(c3ccccc3)CC2)c1
8,161,CC(=O)Nc1cccc(N(C)CCCN2CCN(c3ccccc3)CC2)c1
9,10.1,Oc1cccc(NCCCN2CCN(c3ccccc3)CC2)c1
10,252,Oc1cccc(NCCN2CCN(c3ccccc3)CC2)c1
11,63.3,NC(=O)c1cccc(NCCCN2CCN(c3ccccc3)CC2)c1
12,84.8,Cc1cccc(N(C)CCCN2CCN(c3ccccc3)CC2)c1
13,13.2,O=Cc1cccc(NCCCN2CCN(c3ccccc3)CC2)c1

# Target: T1, 5-hydroxytryptamine receptor 7
# Assay: Displacement of [3H]5-HT from human 5-HT7 receptor expressed in HEK293 cells at 10^-5 mol/L after 30 mins by microbeta counting analysis
# Assay type: cell-based
# Method in brief: (§1)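 Membranes incubated 30 min at 25 °C with 5 nmol/L [3H]5-HT in 50 mM Tris-HCl pH 7.4 containing pargyline, CaCl2 and ascorbic acid, with the test compound at a single fixed concentration. Non-specific binding with 100 µM cold 5-HT; separation by filtration; result reported as % displacement.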
row,inhibition [%],Structure (SMILES)
1,74,CN(CCCCCCN1CCN(c2ccnc3cc(Cl)ccc23)CC1)c1cccc(O)c1
2,42,Oc1cccc(OCCN2CCN(c3ccccc3)CC2)c1
3,85,CN(CCN1CCN(c2ccccc2)CC1)c1cccc(N)c1
4,82,CN(CCN1CCN(Cc2ccccc2)CC1)c1cccc(O)c1

row,Structure (SMILES),inhibition [%]
1,Oc1ccc2[nH]cc(CCN3CCN(c4cccc(-c5ccccc5)c4)CC3)c2c1,88

# Target: T1, 5-hydroxytryptamine receptor 7
# Assay: Displacement of [3H]5-HT from human 5-HT7 receptor expressed in HEK293 cells at 10^-6 mol/L after 30 mins by microbeta counting analysis
# Assay type: cell-based
# Method in brief: as §1
row,inhibition [%],Structure (SMILES)
1,28,CN(CCCCCCN1CCN(c2ccnc3cc(Cl)ccc23)CC1)c1cccc(O)c1
2,21,Oc1cccc(OCCN2CCN(c3ccccc3)CC2)c1
3,40,CN(CCN1CCN(c2ccccc2)CC1)c1cccc(N)c1
4,42,CN(CCN1CCN(Cc2ccccc2)CC1)c1cccc(O)c1

row,Structure (SMILES),inhibition [%]
1,Oc1ccc2[nH]cc(CCN3CCN(c4cccc(-c5ccccc5)c4)CC3)c2c1,42

# Target: T1, 5-hydroxytryptamine receptor 7
# Assay: Antagonist activity at human 5-HT7 receptor expressed in CHO cells assessed as residual 5-HT-stimulated cAMP accumulation at 1 uM relative to control
row,% serotonin response [%],Structure (SMILES)
1,48,CN(CCN1CCN(c2ccccc2)CC1)c1cccc(NS(C)(=O)=O)c1
2,56,CN(CCCCCCN1CCN(c2ccccc2)CC1)c1cccc(O)c1
3,69,CN(CCCCCN1CCN(c2ccccc2)CC1)c1cccc(O)c1
